# Laboratory results as given in ChEMBL document CHEMBL1687913, “Structure-activity relationship, conformational and biological studies of temporin L analogues” (J Med Chem, 2011).
# Where a SMILES comes first, the peptide text is derived from it.
# Assays:
# [1] = system: Priestia megaterium; experiment: Antibacterial activity against Bacillus megaterium Bm11 after 18 to 20 hrs by microbroth dilution method; format: functional
# Method in brief: (§1)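 CLSI microbroth dilution, adapted. Mid-log bacteria, 2 × 10^6 CFU/mL in Mueller-Hinton broth, mixed 1:1 with MH broth holding peptide in serial 2-fold dilutions in 20% ethanol (0.75-48 μM). Incubated 18-20 h at 37 °C; growth read as A600. MIC is the lowest concentration giving 100% growth inhibition.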
# [2] = system: Staphylococcus aureus; experiment: Antibacterial activity against Staphylococcus aureus ATCC 25923 after 18 to 20 hrs by microbroth dilution method; format: functional; method in brief: as §1
# [3] = Toxicity in human erythrocytes assessed as hemolysis at 12 uM after 40 mins; format: cell-based, Erythrocyte; settings: read-out: Activity
# Method in brief: (§2)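 Human red blood cells suspended in 0.9% (w/v) NaCl and incubated 40 min at 37 °C with gentle mixing with serial 2-fold peptide dilutions (peptide predissolved in 20% ethanol). Spun 5 min at 900g; supernatant read at 415 nm. Cells lysed in distilled water set the 100% lysis reference.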
# [4] = system: Acinetobacter junii; experiment: Antibacterial activity against […] Acinetobacter junii RT-4 after 18 to 20 hrs by microbroth dilution method; format: functional; method in brief: as §1
# [5] = system: Staphylococcus epidermidis; experiment: Antibacterial activity against Staphylococcus epidermidis ATCC 12228 after 18 to 20 hrs by microbroth dilution method; format: functional; method in brief: as §1
# [6] = system: Schizosaccharomyces pombe; experiment: Antifungal activity against Schizosaccharomyces pombe after 18 to 20 hrs by microbroth dilution method; format: functional
# Method in brief: (§3)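 Yeasts tested by adapted CLSI microbroth dilution in Winge medium. Peptide given in serial 2-fold dilutions (0.75-48 μM, made in 20% ethanol). Incubation 18-20 h at 30 °C, read at A600. MIC taken as the concentration giving complete (100%) growth inhibition.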
# [7] = system: Enterococcus faecalis; experiment: Antibacterial activity against Enterococcus faecalis ATCC 29212 after 18 to 20 hrs by microbroth dilution method; format: functional; method in brief: as §1
# [8] = system: Candida albicans; experiment: Antifungal activity against Candida albicans ATCC 10231 after 18 to 20 hrs by microbroth dilution method; format: functional; method in brief: as §3
# [9] = system: Saccharomyces cerevisiae; experiment: Antifungal activity against Saccharomyces cerevisiae after 18 to 20 hrs by microbroth dilution method; format: functional; method in brief: as §3
# [10] = system: Pseudomonas aeruginosa; experiment: Antibacterial activity against Pseudomonas aeruginosa ATCC 15692 after 18 to 20 hrs by microbroth dilution method; format: functional; method in brief: as §1
# [11] = system: Acinetobacter baumannii; experiment: Antibacterial activity against Acinetobacter baumannii ATCC 19606 after 18 to 20 hrs by microbroth dilution method; format: functional; method in brief: as §1
# [12] = system: Yersinia pseudotuberculosis; experiment: Antibacterial activity against Yersinia pseudotuberculosis YPIII after 18 to 20 hrs by microbroth dilution method; format: functional
# Method in brief: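 Broth microdilution adapted from CLSI. Mid-log bacteria at 2 × 10^6 CFU/mL in Mueller-Hinton broth were mixed 1:1 with MH broth containing peptide in serial 2-fold dilutions (peptide in 20% ethanol), 0.75-48 μM. Plates were incubated 18-20 h at 37 °C and growth was read as A600. MIC is the concentration giving 100% growth inhibition.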
# [13] = system: Staphylococcus aureus; experiment: Antibacterial activity against Staphylococcus aureus Cowan I after 18 to 20 hrs by microbroth dilution method; format: functional; method in brief: as §1
# [14] = system: Pseudomonas aeruginosa; experiment: Antibacterial activity against Pseudomonas aeruginosa ATCC 27853 after 18 to 20 hrs by microbroth dilution method; format: functional; method in brief: as §1
# [15] = Toxicity in human erythrocytes assessed as hemolysis at 24 uM after 40 mins; format: cell-based, Erythrocyte; settings: read-out: Activity; method in brief: as §2
# [16] = system: Staphylococcus capitis; experiment: Antibacterial activity against Staphylococcus capitis after 18 to 20 hrs by microbroth dilution method; format: functional; method in brief: as §1
# [17] = system: Escherichia coli; experiment: Antibacterial activity against Escherichia coli ATCC 25922 after 18 to 20 hrs by microbroth dilution method; format: functional; method in brief: as §1
# [18] = Toxicity in human erythrocytes assessed as hemolysis at 1.5 uM after 40 mins; format: cell-based, Erythrocyte; settings: read-out: Activity; method in brief: as §2
# [19] = system: Pseudomonas syringae; experiment: Antibacterial activity against Pseudomonas syringae pv tobaci after 18 to 20 hrs by microbroth dilution method; format: functional; method in brief: as §1
# [20] = Toxicity in human erythrocytes assessed as hemolysis at 3 uM after 40 mins; format: cell-based, Erythrocyte; settings: read-out: Activity; method in brief: as §2
# [21] = system: Escherichia coli; experiment: Antibacterial activity against Escherichia coli D21 after 18 to 20 hrs by microbroth dilution method; format: functional; method in brief: as §1
# [22] = system: Streptococcus pyogenes; experiment: Antibacterial activity against Streptococcus pyogenes ATCC 21547 after 18 to 20 hrs by microbroth dilution method; format: functional; method in brief: as §1
# [23] = Toxicity in human erythrocytes assessed as hemolysis at 6 uM after 40 mins; format: cell-based, Erythrocyte; settings: read-out: Activity; method in brief: as §2
Structure (SMILES),MIC [1],MIC [2],"hemolysis at 40 min, 12 µM [3]",MIC [4],MIC [5],MIC [6],MIC [7],MIC [8],MIC [9],MIC [10],MIC [11],MIC [12],MIC [13],MIC [14],"hemolysis at 40 min, 24 µM [15]",MIC [16],MIC [17],"hemolysis at 40 min, 1.5 µM [18]",MIC [19],"hemolysis at 40 min, 3 µM [20]",also measured
CC[C@H](C)[C@H](NC(=O)[C@H](CCCNC(=N)N)NC(=O)CNC(=O)[C@H](CC(C)C)NC(=O)[C@H](Cc1ccccc1)NC(=O)[C@H](CCCNC(=N)N)NC(=O)[C@H](CO)NC(=O)[C@H](Cc1ccccc1)NC(=O)[C@H](Cc1c[nH]c2ccccc12)NC(=O)[C@H](CCCNC(=N)N)NC(=O)[C@@H](NC(=O)[C@@H](N)Cc1ccccc1)C(C)C)C(=O)N[C@@H](CC(C)C)C(N)=O (H-FVRWFSRFLGRIL-NH2),3 µM,6 µM,92%,12 µM,6 µM,12 µM,24 µM,24 µM,24 µM,24 µM,6 µM,6 µM,6 µM,24 µM,100%,6 µM,48 µM,6%,6 µM,14%,"MIC [21]: 24 µM; MIC [22]: 3 µM; hemolysis at 40 min, 6 µM [23]: 43%"
CC(C)C[C@H](NC(=O)[C@H](CC(C)C)NC(=O)[C@H](CCCNC(=N)N)NC(=O)CNC(=O)[C@H](CC(C)C)NC(=O)[C@H](CC(C)C)NC(=O)[C@H](CCCCN)NC(=O)[C@H](CO)NC(=O)[C@H](CC(C)C)NC(=O)[C@H](Cc1c[nH]c2ccccc12)NC(=O)[C@H](CCC(N)=O)NC(=O)[C@H](CC(C)C)NC(=O)[C@@H](N)CC(C)C)C(N)=O (H-LLQWLSKLLGRLL-NH2),1.5 µM,3 µM,73%,24 µM,1.5 µM,3 µM,3 µM,6 µM,3 µM,12 µM,12 µM,3 µM,1.5 µM,24 µM,100%,1.5 µM,6 µM,4%,6 µM,9%,"MIC [21]: 12 µM; MIC [22]: 6 µM; hemolysis at 40 min, 6 µM [23]: 25%"
CC(C)C[C@H](NC(=O)[C@H](Cc1c[nH]c2ccccc12)NC(=O)[C@H](CCCNC(=N)N)NC(=O)CNC(=O)[C@H](CC(C)C)NC(=O)[C@H](CC(C)C)NC(=O)[C@H](CCCCN)NC(=O)[C@H](CO)NC(=O)[C@H](CC(C)C)NC(=O)[C@H](Cc1c[nH]c2ccccc12)NC(=O)[C@H](CCC(N)=O)NC(=O)[C@H](CC(C)C)NC(=O)[C@@H](N)CC(C)C)C(N)=O (H-LLQWLSKLLGRWL-NH2),3 µM,6 µM,100%,6 µM,3 µM,6 µM,12 µM,12 µM,12 µM,> 48 µM,6 µM,6 µM,6 µM,> 48 µM,100%,6 µM,> 48 µM,8%,12 µM,13%,"MIC [21]: > 48 µM; MIC [22]: 6 µM; hemolysis at 40 min, 6 µM [23]: 78%"
CC[C@H](C)[C@H](NC(=O)[C@H](CCCNC(=N)N)NC(=O)CNC(=O)[C@H](CC(C)C)NC(=O)[C@H](Cc1ccccc1)NC(=O)[C@H](CCCCN)NC(=O)[C@H](CO)NC(=O)[C@H](Cc1ccccc1)NC(=O)[C@H](Cc1c[nH]c2ccccc12)NC(=O)[C@H](CCC(N)=O)NC(=O)[C@@H](NC(=O)[C@@H](N)Cc1ccccc1)C(C)C)C(=O)N[C@@H](CC(C)C)C(N)=O [TEMPORIN L],1.5 µM,3 µM,92%,3 µM,3 µM,6 µM,6 µM,12 µM,6 µM,24 µM,6 µM,3 µM,3 µM,> 48 µM,94%,1.5 µM,12 µM,3%,6 µM,13%,"MIC [21]: 12 µM; MIC [22]: 6 µM; hemolysis at 40 min, 6 µM [23]: 48%"
